Assay outcomes: PubChem BioAssay, several laboratories
The list is not random: actives were taken first. Their share in the collection is about 3.7%.
SR-BI DiI-HDL act = activators of SR-BI mediated DiI-HDL uptake, primary screen, ldlA[mSR-BI] CHO cells, DiI fluorescence. 3 h; 100 = double the neutral-control signal. activation, % at 12.5 µM. hit rate 0.096% among 320,000. AID 504775, 2011;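 active = mean replicate activation of at least 60% and every replicate at or above 60%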;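 also: 0% = median plate neutral-control signal and 100% = twice that signal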
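Test system: SR-BI-overexpressing, LDLR-lacking CHO cells. Measured by: DiI fluorescence, bottom read. Medium: Ham's F12 with 0.5% BSA, HEPES 25 mM, pH 7.4. Timing: 3 h uptake period with compound, 37 °C.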
AHR act = AHR activators, primary screen, cell-based, luminescence, luciferase reporter, human; activation, % at 5 µM; AHR-responsive luciferase reporter cells; hit rate 2.5% among 320,000; Aryl hydrocarbon receptor (Homo sapiens), P35869; in the data active = activation above about 47%;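 also: 0% = vehicle wells and 100% = reference agonist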
Target sequence (P35869 whole entry, looked up): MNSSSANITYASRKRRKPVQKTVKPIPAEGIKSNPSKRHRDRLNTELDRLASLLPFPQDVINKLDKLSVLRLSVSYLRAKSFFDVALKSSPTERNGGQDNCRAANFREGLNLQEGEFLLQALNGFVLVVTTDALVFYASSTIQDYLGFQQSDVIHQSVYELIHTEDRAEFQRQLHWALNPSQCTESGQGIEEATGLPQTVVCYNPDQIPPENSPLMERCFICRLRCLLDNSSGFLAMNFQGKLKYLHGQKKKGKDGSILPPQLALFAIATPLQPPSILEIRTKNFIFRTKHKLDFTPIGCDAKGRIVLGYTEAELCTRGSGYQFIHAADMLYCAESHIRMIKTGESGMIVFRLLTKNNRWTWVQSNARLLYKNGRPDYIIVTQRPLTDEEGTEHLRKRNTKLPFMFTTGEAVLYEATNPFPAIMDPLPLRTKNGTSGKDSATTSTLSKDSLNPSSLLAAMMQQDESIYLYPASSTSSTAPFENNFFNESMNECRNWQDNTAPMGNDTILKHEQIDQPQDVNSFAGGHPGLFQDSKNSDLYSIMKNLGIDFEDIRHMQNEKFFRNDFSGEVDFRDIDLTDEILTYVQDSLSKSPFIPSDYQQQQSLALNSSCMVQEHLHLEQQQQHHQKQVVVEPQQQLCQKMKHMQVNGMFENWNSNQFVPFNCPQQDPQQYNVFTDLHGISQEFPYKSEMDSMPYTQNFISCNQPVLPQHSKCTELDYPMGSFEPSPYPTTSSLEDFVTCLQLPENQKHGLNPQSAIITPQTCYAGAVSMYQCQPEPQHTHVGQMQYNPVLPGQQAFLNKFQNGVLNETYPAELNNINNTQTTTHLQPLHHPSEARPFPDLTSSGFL
JMJD2C inh = inhibitors of GASC-1 histone demethylase, primary screen, biochemical, fluorescence, DELFIA europium; inhibition, % at 2.35 µM; GST-JMJD2C(1-420) H3K9me3 demethylation; Lysine-specific demethylase 4C (Homo sapiens), Q9H3R0; hit rate 0.069% among 330,000; AID 2099, 2009;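 active = more than half of a compound's replicate wells show inhibition beyond 50%, single wells judged on their own value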;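 also: signal counts dimethyl H3K9 product captured on neutravidin plate; 0% = median of DMSO wells and 100% = 0.3 times that DMSO median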
FXN GAA850 act = FXN promoter activators, primary screen, cell-based, luciferase luminescence, HEK293 lucGAA850; HEK293 lucGAA850 FXN promoter luciferase reporter, 24 h; percent of 10 µM SAHA response; activation, % at 6 µM; hit rate 0.56% among 360,000; AID 540364, 2011;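 active = activation above the average of all compounds screened plus 3 SD, cutoff fixed separately per campaign, cut at about 7.5% in these data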;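 also: 0% = DMSO wells and 100% = 10 µM SAHA wells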
SR-BI HDL uptake = inhibitors of SR-BI mediated HDL lipid uptake, primary screen, ldlA[mSR-BI] cells, fluorescence, single point. Scavenger receptor class B member 1 (Mus musculus), Q61009. ldlA[mSR-BI] CHO cells, DiI-HDL uptake fluorescence, 3 h. inhibition, % at 12.5 µM. hit rate 0.96% among 320,000;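 active = mean replicate inhibition of at least 70% and a set share of replicates each scoring 70 or more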;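 also: 0% = median of neutral control wells and 100% = median of positive control wells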
AHR act confirm = AHR activators, confirmation, cell-based, luminescence, luciferase reporter, human; shares compounds with AHR act; human cells, AHR-responsive luciferase reporter; activation, % at 9 µM; hit rate 87% among 2,300; in the data active = activation above about 49%;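 also: HepG2 hepatoma cells carrying a DRE-driven firefly luciferase reporter; 0% = vehicle wells and 100% = reference agonist wells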
PXR counter = human PXR activators, counter-screen for AHR activator project, cell-based, luciferase luminescence. cell-based PXR reporter. activation, % at 11.6 µM. AID 434939, 2010. hit rate 88% among 2,300. shares compounds with AHR act; in the data active = activation above about 11%;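 also: human hepatoma DPX-2 cells expressing full-length human PXR; 0% = DMSO and 100% = reference agonist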
* marks the source's active call; other numbers are inactive results; / = no result given.

SMILES | SR-BI DiI-HDL act | AHR act | JMJD2C inh | FXN GAA850 act | SR-BI HDL uptake | AHR act confirm | PXR counter
O=C1/C(=C2\C(=O)N(Cc3ccc(F)cc3)c3ccccc32)SC(=S)N1CCS(=O)(=O)O | 19 | 1 | 2 | 1 | -19 | / | /
COc1ccc(-c2sc3cc4c(cc3c2C#CC2(O)CCCCC2)OCO4)cc1 | -66 | 96* | 7 | 4 | 66 | 81* | 63*
Cn1cc(C(=O)N/N=C/C(Br)=C\c2ccccc2)ccc1=O | -13 | 112* | -5 | 5 | 13 | 77* | 11*
CC(C)(C)n1nnnc1CN(Cc1ccco1)Cc1cc2cc3c(cc2[nH]c1=O)OCO3 | 12 | 111* | 2 | 1 | -12 | 96* | 197*
Clc1ccccc1-c1nnc(-c2ccc3c(c2)OCO3)o1 | -11 | -4 | 4 | 5 | 11 | / | /
Nc1c2c(nc3ccccc13)N(c1ccccc1)CC2 | -9 | 143* | 8 | 0 | 9 | 105* | 22*
CC1CC(C)CN(S(=O)(=O)N2CCC(C(=O)NCc3ccco3)CC2)C1 (stereo not given) | 5 | 3 | -8 | 0 | -5 | / | /
O=C(NCc1ccccc1)NC(O)C(Cl)(Cl)Cl (stereo not given) | -4 | 0 | -8 | 0 | 4 | / | /
CC(=O)Nc1ccccc1C(=O)C(=O)NCCc1ccccc1 | 16 | 0 | 0 | 0 | -16 | / | /
Cc1ccc(C)c(OCCSc2nnc(-c3cccnc3)n2N)c1 | 12 | 94* | -29 | -2 | -12 | 66* | 30*
O=C(NCC1CCCO1)C1CCN(C(=O)c2ccc(Br)cc2)CC1 (stereo not given) | 2 | 0 | -3 | 1 | -2 | / | /
O=C(Nc1ccc(Cl)c(Cl)c1)c1ccccc1 | -23 | 102* | -1 | 5 | 23 | 122* | 12*
O=C(CSc1nnc(NC(=O)c2ccc3c(c2)OCO3)s1)NCc1ccco1 | -9 | 82* | / | 2 | 9 | 31 | 11*
Cc1cc(N2C(=O)C(O)=C(C(=O)c3ccc(C)o3)C2c2cccc(Oc3ccccc3)c2)no1 (stereo not given) | 11 | 4 | -6 | 2 | -11 | / | /
COc1ccc([C@H]2CC(=O)C=C(c3ccc(F)cc3OCc3ccccc3)C2)cc1 | 19 | 1 | 11 | 2 | -19 | / | /
COc1ccc(/C=C/C(=O)c2cc3c(cc2N)OCO3)cc1 | -46 | 96* | -2 | 6 | 46 | 128* | 26*
Nc1nonc1-n1nnc(C(=O)N/N=C/c2ccncc2)c1CSc1ccccc1 | 1 | 22 | 1 | 0 | -1 | / | /
Fc1cccc(NC(=S)Nc2cccc3ccccc23)c1 | -54 | 82* | -1 | 1 | 54 | 62* | 100*
O=C(Nc1ccc(F)cc1)c1ccc2nsnc2c1 | -1 | 96* | -2 | 5 | 1 | 124* | 26*
c1ccc(Nc2nc(-c3ccccn3)cs2)cc1 | -9 | 116* | 1 | 2 | 9 | 53* | /
CC1CCCC(C)N1/N=C/C=C/c1ccccc1[N+](=O)[O-] (stereo not given) | 11 | 84* | 8 | 2 | -11 | 109* | 67*
N#C/C(=C1/CCCCCN1)c1nc2ccccc2s1 | -33 | 87* | 3 | 0 | 33 | 122* | 56*
COc1ccc(NC(=S)N(CCc2c(C)[nH]c3ccc(C)cc23)Cc2ccco2)cc1 | -14 | 100* | 7 | -1 | 14 | 84* | 111*
COc1ccc(/C=C/C(=O)c2oc3ccc(F)cc3c2C)cc1 | 0 | 81* | -8 | 2 | 0 | 130* | 75*
O=C(N/N=C/c1ccc2cccc(OCc3ccccc3)c2n1)c1ccc(Cl)cc1 | -35 | 99* | -2 | 3 | 35 | 70* | 13*
SMILES | SR-BI DiI-HDL act | AHR act | JMJD2C inh | FXN GAA850 act | SR-BI HDL uptake | AHR act confirm | PXR counter
O=C(NCC(=O)N1CCOCC1)c1ccc(Br)o1 | -8 | 3 | -16 | 1 | 8 | / | /
O=C(Nc1ccc(-c2noc(-c3ccccc3F)n2)cc1)c1cccs1 | -25 | 1 | -9 | 3 | 25 | / | /
Cn1c(C(=O)N2CCCC2)cc2c(=O)n(C)c3ccccc3c21 | -2 | / | / | 1 | 2 | / | /
CC(=O)N1CCN(CC(=O)Nc2cc(F)ccc2C)CC1 | 34 | 4 | -1 | 1 | -34 | / | /
COc1cc(NS(=O)(=O)c2ccc(NC(=O)/C(=C\c3ccccc3OC)NC(=O)c3ccccc3)cc2)nc(OC)n1 | 16 | -5 | 21 | 2 | -16 | / | /
Cn1c(SCc2cc(=O)[nH]c3ccccc23)nnc1-c1ccc(Br)cc1 | -5 | 1 | 14 | -2 | 5 | / | /
CCCn1c(=N)n(CC(=O)c2ccc([N+](=O)[O-])cc2)c2ccccc21 | -70 | 11 | -7 | -1 | 70 | / | /
CCOc1cc(/C=C/c2nc3ccccc3s2)ccc1OCC(=O)N1CCOCC1 | -78 | -1 | -1 | 1 | 78* | / | /
O=C(NCCNc1ccc([N+](=O)[O-])cc1C(F)(F)F)c1cccc(F)c1 | -18 | 13 | -2 | 2 | 18 | / | /
O=c1c2ccccc2c(/C=N/NS(=O)(=O)c2ccccc2)c(O)n1-c1ccccn1 | 15 | 9 | 5 | 1 | -15 | / | /
CC(=O)C1=C(O)C(=O)N(c2cccc(Br)c2)C1c1ccc(Br)cc1 (stereo not given) | -4 | 0 | -1 | 0 | 4 | / | /
Cc1ccc(C(=O)N/N=C\c2cccs2)cn1 | 8 | 4 | 1 | 2 | -8 | / | /
C=CCNC(=O)c1ccccc1NC(=O)c1cccc2ccccc12 | -7 | 94* | 1 | -1 | 7 | 89* | 84*
Cc1ccc(/C=N/NC(=O)c2nnn(-c3nonc3N)c2-c2ccccc2)o1 | -22 | 7 | 14 | 0 | 22 | / | /
CCCCNC(=O)C1(C)CCN1C(=O)c1cc(OC)ccc1Br (stereo not given) | / | / | / | 0 | / | / | /
NC1=NN=C(c2ccc3c(c2)OCCO3)CS1 | 13 | 87* | -9 | 1 | -13 | -6 | -2
CN(C)c1ccc(/C=C/CNC[C@H]2O[C@@H](n3ccc(N)nc3=O)[C@H](O)[C@@H]2O)cc1 | / | / | / | 0 | / | / | /
Cn1c(=O)[nH]c2nnc(-c3ccc(Cl)c(Cl)c3)nc2c1=O | 14 | 112* | -4 | 3 | 2 | 42 | 15*
O=C(Nc1ccc(Br)cc1)c1cccc(-n2cnnn2)c1 | -32 | 91* | -17 | -1 | 32 | 103* | 29*
CCCC(=O)Nc1c2c(nc3ccccc13)N(c1ccccc1)CC2 | 10 | 108* | -1 | -1 | -10 | 98* | 23*
